Assay results published in ChEMBL document CHEMBL4007452, “Discovery of an Orally Selective Inhibitor of Signal Transducer and Activator of Transcription 3 Using Advanced Multiple Ligand Simultaneous Docking” (J Med Chem, 2017).
Activity calls are given as the source filed them. The calls are words filed in the database; no cut-off is given here.

How the values were obtained:
[1] = tested on: Mus musculus; assay: Toxicity in BALB/c nude mouse xenografted with human MDA-MB-231 cells assessed as kidney damage at 2.5 to 10 mg/kg, po qd administered for 32 days by H&E staining based light microscopy; assay type: organism-based; conditions: in vivo, 768 h
How it was run: (§1)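 6-week-old female athymic SPF BALB/c nude mice received 5 x 10^6 MDA-MB-231 cells s.c. in the flank. Oral treatment began once tumors reached about 100 mm3, with 8 mice per group and a saline vehicle control. […] Treatment lasted 32 days. Heart, liver, spleen, lung and kidney were fixed 48 h in 10% neutral-buffered formaldehyde, paraffin-embedded, cut at 5 µm, H&E-stained and examined by light microscopy.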

[2] = Terminal half life in Sprague-Dawley rat plasma at 1 mg/kg, iv measured after 24 hrs by UPLC analysis; assay type: ADME, organism-based; conditions: read-out: beta t1/2 (converted)
How it was run: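 Rats dosed i.v. or p.o. Plasma concentrations followed from 2 min to 24 h after dosing. The bioanalytical method was validated to FDA guidelines for selectivity, linearity, LLOQ, accuracy, precision, recovery, matrix effect and stability.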

[3] = tested on: Mus musculus; assay: In vivo inhibition of STAT3 in po dosed BALB/c nude mouse xenografted with human MDA-MB-231 assessed as reduction in p-STAT3(Y705) level administered as qd for 32 days by Western blot analysis; assay type: functional, organism-based
How it was run: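 Whole-cell lysates from MDA-MB-231 xenograft tumors of mice dosed orally at 2.5, 5 or 10 mg/kg were immunoblotted for P-STAT3(Y705), T-STAT3 and GAPDH.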

[4] = biological target: T1, Signal transducer and activator of transcription 3 (Homo sapiens, UniProt P40763); conditions: 5 uM
T1 sequence (P40763 whole entry): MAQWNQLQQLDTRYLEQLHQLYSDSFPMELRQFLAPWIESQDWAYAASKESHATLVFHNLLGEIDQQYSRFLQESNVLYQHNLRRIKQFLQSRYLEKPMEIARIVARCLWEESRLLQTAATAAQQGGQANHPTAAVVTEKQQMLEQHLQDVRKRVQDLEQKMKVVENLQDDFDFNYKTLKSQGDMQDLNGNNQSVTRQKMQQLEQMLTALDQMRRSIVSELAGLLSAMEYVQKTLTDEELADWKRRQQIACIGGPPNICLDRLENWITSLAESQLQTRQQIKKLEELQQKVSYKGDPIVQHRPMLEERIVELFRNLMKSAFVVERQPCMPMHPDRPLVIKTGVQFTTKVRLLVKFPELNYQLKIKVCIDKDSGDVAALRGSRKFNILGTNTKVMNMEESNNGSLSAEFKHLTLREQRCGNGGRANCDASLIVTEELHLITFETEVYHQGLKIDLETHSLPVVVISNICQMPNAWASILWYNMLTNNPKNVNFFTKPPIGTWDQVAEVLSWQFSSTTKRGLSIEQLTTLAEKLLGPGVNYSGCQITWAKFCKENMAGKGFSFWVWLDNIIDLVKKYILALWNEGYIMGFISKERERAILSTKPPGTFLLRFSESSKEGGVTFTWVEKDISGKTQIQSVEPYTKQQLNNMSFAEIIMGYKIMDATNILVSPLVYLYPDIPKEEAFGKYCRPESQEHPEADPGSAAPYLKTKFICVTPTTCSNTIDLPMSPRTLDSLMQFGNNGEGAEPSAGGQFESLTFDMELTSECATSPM

[5] = tested on: Mus musculus; assay: In vivo inhibition of STAT3 in po dosed BALB/c nude mouse xenografted with human MDA-MB-231 assessed as reduction in p-STAT3 level administered as qd for 32 days by DAB-staining based IHC analysis; assay type: functional, organism-based
How it was run: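 Fixed sections of MDA-MB-231 xenograft tumors from orally dosed nude mice were immunostained for p-STAT3, with positive cells visualized by DAB.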

[6] = tested on: Rattus norvegicus; assay: AUMC (0 to t) in Sprague-Dawley rat plasma at 1 mg/kg, iv measured after 24 hrs by UPLC analysis; assay type: ADME, organism-based; conditions: in vivo
How it was run: (§2)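 Rat plasma sampled from 2 min to 24 h after a single i.v. (1 mg/kg) or p.o. (10 mg/kg) dose. Parameters were derived from the concentration-time profiles. The bioanalytical method was validated to FDA guidelines for selectivity, linearity, LLOQ, accuracy, precision, recovery, matrix effect and stability.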

[7] = biological target: T2, Signal transducer and activator of transcription 1-alpha/beta (Homo sapiens) (UniProt P42224); assay: Inhibition of STAT1 in human MDA-MB-231 cells assessed as reduction in CDK2 mRNA level at 5 to 10 uM by RT-PCR analysis; assay type: cell-based
T2 sequence (whole entry): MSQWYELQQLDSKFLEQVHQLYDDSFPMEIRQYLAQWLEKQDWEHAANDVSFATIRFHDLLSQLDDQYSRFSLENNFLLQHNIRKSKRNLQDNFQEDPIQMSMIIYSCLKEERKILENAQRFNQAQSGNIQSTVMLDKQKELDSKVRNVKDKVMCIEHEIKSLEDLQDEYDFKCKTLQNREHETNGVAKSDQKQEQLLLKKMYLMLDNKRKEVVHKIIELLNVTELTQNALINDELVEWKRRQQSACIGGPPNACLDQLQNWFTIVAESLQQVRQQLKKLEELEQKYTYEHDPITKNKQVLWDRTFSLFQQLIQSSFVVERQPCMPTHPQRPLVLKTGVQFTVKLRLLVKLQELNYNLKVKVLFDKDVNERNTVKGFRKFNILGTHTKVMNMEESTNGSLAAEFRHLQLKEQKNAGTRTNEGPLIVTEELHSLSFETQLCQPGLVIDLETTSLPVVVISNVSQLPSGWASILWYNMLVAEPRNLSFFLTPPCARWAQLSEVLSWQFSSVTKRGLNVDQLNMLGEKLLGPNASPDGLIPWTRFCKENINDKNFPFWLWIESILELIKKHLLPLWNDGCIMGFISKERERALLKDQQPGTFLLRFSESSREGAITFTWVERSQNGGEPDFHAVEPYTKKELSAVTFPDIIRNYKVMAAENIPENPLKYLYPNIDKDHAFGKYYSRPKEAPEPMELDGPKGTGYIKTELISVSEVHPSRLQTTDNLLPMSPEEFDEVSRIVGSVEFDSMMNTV
How it was run: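 Total RNA was extracted from treated MDA-MB-231 cells and 1 µg reverse-transcribed. qPCR ran 95 °C 5 min, then 40 cycles of 95 °C 10 s, 60 °C 15 s and 72 °C 15 s, followed by a melt curve from 60 to 95 °C.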

[8] = Oral bioavailability in Sprague-Dawley rat at 10 mg/kg measured after 24 hrs by UPLC analysis; assay type: ADME, organism-based; conditions: in vivo
[9] = biological target: T1, Signal transducer and activator of transcription 3; assay: Binding affinity to fluorescently labeled STAT3 (unknown origin) by MST-analysis
How it was run: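 Labeled STAT3 protein held constant at 10-20 nM, titrated against up to 16 serial dilutions of unlabeled inhibitor. […] Protein was dye-labeled and freed of excess dye within 45 min. Equal volumes were mixed, loaded into glass capillaries and read by microscale thermophoresis.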

[10] = tested on: Mus musculus; assay: Toxicity in BALB/c nude mouse xenografted with human MDA-MB-231 cells assessed as lung damage at 2.5 to 10 mg/kg, po qd administered for 32 days by H&E staining based light microscopy; assay type: organism-based; conditions: in vivo, 768 h; how it was run: as §1
[11] = biological target: T1, Signal transducer and activator of transcription 3; conditions: 2.5 to 5 uM
[12] = biological target: T2, Signal transducer and activator of transcription 1-alpha/beta (Homo sapiens); assay: Binding affinity to STAT1 (unknown origin) after 30 mins by fluorescence polarization assay
How it was run: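 A competitive fluorescence polarization assay measured displacement of fluorescent phosphopeptide from the SH2 domain of purchased STAT1 or STAT5 protein, using the corresponding peptides.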

[13] = biological target: Epidermal growth factor receptor (Homo sapiens) (UniProt P00533); assay: Inhibition of EGFR in human MDA-MB-231 cells assessed as reduction in p-Akt level at 2.5 to 5 uM after 12 hrs by immunoblot analysis; assay type: cell-based
Chain of Epidermal growth factor receptor (Homo sapiens) (P00533 whole entry): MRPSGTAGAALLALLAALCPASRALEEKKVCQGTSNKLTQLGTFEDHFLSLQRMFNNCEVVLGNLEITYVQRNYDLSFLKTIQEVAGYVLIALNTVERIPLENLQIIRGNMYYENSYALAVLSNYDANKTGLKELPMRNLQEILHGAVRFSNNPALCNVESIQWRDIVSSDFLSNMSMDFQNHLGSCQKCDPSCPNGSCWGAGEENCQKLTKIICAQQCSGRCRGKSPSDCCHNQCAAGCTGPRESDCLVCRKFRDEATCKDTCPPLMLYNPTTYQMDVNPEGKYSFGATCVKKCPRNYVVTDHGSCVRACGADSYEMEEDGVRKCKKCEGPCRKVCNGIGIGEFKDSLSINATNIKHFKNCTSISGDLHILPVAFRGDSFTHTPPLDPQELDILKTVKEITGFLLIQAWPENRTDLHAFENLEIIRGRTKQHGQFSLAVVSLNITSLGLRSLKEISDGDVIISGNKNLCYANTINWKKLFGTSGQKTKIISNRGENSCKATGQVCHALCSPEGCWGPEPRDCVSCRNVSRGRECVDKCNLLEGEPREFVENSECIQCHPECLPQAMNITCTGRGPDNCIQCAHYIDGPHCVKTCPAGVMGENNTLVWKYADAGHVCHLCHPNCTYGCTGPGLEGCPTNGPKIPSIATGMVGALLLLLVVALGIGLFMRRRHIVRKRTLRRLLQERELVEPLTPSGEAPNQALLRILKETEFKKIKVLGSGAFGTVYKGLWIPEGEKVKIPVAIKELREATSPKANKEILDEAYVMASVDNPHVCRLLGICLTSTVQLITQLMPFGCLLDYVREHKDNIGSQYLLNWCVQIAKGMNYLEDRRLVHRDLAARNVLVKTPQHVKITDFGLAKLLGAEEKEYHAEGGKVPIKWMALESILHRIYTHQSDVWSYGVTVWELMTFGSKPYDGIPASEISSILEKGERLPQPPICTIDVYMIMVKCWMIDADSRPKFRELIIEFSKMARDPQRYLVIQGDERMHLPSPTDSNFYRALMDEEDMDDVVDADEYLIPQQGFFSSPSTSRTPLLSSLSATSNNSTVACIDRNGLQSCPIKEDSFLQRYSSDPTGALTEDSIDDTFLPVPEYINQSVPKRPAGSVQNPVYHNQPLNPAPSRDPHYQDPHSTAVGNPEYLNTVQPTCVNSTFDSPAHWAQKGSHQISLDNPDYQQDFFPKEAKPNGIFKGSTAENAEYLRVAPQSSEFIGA
How it was run: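 MDA-MB-231 cells at 60–80% confluence were treated 12 h with 10% FBS at 2.5-10 µM or 2.5-5 µM, against a DMSO control. Whole-cell lysates were immunoblotted, with bands quantified as percent of control.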

[14] = Initial plasma concentration in Sprague-Dawley rat at 1 mg/kg, iv measured after 24 hrs by UPLC analysis; assay type: ADME, organism-based; how it was run: as §2
[15] = Antiproliferative activity against human BkPC-3 cells after 24 hrs by MTT assay; assay type: functional, cell-based; conditions: BkPC-3, 24 h
How it was run: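 Cells were seeded at 3000 per well and incubated 24 h at 37 °C. Compounds were added in triplicate with 10% FBS: 0.1-10 or 0.1-20 µM for cancer lines, 3.125-400 µM for MCF-10A. Viability was read by MTT absorbance at 595 nm, with IC50 fitted from the curves. DMSO stocks were 20 mM.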

[16] = AUC (0 to t) in Sprague-Dawley rat plasma at 1 mg/kg, iv measured after 24 hrs by UPLC analysis; assay type: ADME, organism-based; parameters: dose 1 mg/kg, time < 24 hr, route intravenous; how it was run: as §2

NS(=O)(=O)c1cccc2c1C(=O)C=C(Nc1ccccc1N1CCNCC1)C2=O
Activity [1]: Non-Toxic | half-life [2]: 42.6 min | inhibition [3]: Dose-dependent effect | inhibition [4]: Active | inhibition [5]: Dose-dependent effect | AUMCt [6]: 109.3 hr2.ng/ml | inhibition [7]: inactive | bioavailability [8]: 44.7% | Ki [9]: 2.42 µM | Activity [10]: Non-Toxic | inhibition [11]: Active | Activity [12]: inactive | inhibition [13]: inactive | C0 at 24 h [14]: 382 ng/mL | IC50 [15]: 5.1 µM | AUC(0-t) at 24 h [16]: 189 ng·h/mL
